# Source: PubChem BioAssay
# MT1-MMP act inh = blockers of MT1-MMP proenzyme processing, primary screen, HT1080 RFP-PRO-GFP cells, GFP/RFP fluorescence | Matrix metalloproteinase-14 (Homo sapiens), P50281 | GFP/RFP ratio fluorescence, overnight; percent of plate control window, DMSO zero | GFP/RFP ratio change, % at 20 µM | 360,000 compounds, 0.061% hits;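 active = GFP/RFP ratio change of at least 30% with cell ATP level not reduced by more than half and red fluorescence within 50% of control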
#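 Assay system – RFP-PRO-GFP reporter HT1080 cells · Compound dosing – single dose of 20 µM compound, 1% DMSO final · Incubation – overnight compound exposure at 37 °C · Measure – GFP/RFP fluorescence ratio · Benchmarks – DMSO wells and RFP-L50D-GFP cells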
# Tn7 DDE FP = inhibitors of Tn7 peptide binding to fibrin DD(E), primary screen, biochemical, fluorescence polarization, human fibrin, Tn7 probe; Fibrinogen beta chain (Homo sapiens), P02675; FP displacement of FITC-Tn7 peptide from fibrin DD(E); 0% = median of compound wells per plate; inhibition, % at 8.3 µM; 370,000 compounds, 0.13% hits; AID 720508, 2013;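 active = inhibition above the mean of compounds falling within the control limits plus 3 SD of them, cut at about 14% in these data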;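 note: 0% = plate median of compound wells and 100% = 10 µM Aha-Tn7 peptide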
# Target sequence (P02675 whole entry, looked up): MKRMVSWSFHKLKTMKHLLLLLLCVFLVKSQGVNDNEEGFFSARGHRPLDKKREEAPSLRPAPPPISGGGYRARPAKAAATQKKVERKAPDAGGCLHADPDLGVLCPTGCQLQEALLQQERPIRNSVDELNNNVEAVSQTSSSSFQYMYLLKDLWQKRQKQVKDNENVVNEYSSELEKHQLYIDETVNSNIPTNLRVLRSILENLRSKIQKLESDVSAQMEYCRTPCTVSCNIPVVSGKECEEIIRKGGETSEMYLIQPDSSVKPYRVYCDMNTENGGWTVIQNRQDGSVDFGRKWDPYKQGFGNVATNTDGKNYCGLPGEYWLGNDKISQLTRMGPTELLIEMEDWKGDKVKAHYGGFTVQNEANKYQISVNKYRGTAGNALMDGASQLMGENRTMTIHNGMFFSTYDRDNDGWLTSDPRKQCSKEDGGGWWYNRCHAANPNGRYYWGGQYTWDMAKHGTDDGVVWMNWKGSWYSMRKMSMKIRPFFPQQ
#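 Assay system: human fibrin DD(E). Input: DD(E) 2 µM final. Medium: Tris buffer with calcium and detergent, pH 7.8. Compound dosing: single point at 8.3 µM. Timing: 10 min plus 3 h, room temperature. Technique: fluorescence polarization of the labelled Tn7 tracer. Read-out: percent inhibition. Replicates: singlicate testing.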
# SKN-1 inh = suppressors of acrylamide-induced Pgst-4::GFP reporter in worms, primary screen, SKN-1 inhibitor project, whole organism, uHTS, GFP/RFP fluorescence ratio, strain VP596; C. elegans VP596 Pgst-4::GFP/RFP ratio, 24 h; inhibition, % at 21.8 µM; 360,000 compounds, 0.49% hits;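 active = interference check ratio from 0.5 to 1.5 plus GFP to RFP signal ratio inhibition reaching or exceeding a fixed threshold, cut at about 30% in these data, passing the limit was not always enough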
# DDE Tn6 FP inh = inhibitors of Tn6 peptide binding to fibrin DD(E), primary screen, biochemical, fluorescence polarization, human fibrin, Tn6 probe. Fibrin DD(E) TRITC-Tn6 fluorescence polarization displacement. inhibition, % at 8.3 µM. AID 720509, 2013. 370,000 compounds, 0.21% hits. Fibrinogen beta chain (Homo sapiens), P02675;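 active = inhibition above a per-campaign cutoff: mean of compounds within control limits plus 3 SD, cut at about 15% in these data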;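 note: 0% = median of all compound wells on the plate and 100% = blocking peptide control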
# proKLK7 act = proKLK7 zymogen activators, primary screen, biochemical, fluorescence intensity; Kallikrein-7 (Homo sapiens), P49862; purified proKLK7, EDANS-DABCYL substrate fluorescence; 100% is mature enzyme control, 0% vehicle; activation, % at 7 µM; 370,000 compounds, 0.9% hits; AID 652039, 2013;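 active = activation above the mean of all tested compounds plus 3 SD, computed per campaign excluding outliers beyond control limits, cut at about 13% in these data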
# Target sequence (P49862 whole entry, looked up): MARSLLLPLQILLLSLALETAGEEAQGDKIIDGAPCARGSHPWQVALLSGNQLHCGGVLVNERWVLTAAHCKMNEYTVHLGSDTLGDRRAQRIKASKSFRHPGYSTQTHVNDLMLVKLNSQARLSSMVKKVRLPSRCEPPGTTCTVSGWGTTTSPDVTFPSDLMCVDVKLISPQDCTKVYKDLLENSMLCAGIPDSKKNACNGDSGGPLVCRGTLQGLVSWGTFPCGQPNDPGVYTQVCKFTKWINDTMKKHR
# Neddylation inh = inhibitors of cullin neddylation, primary screen, biochemical, TR-FRET, uHTS, NAE and Ubc12 | AID 651699, 2012 | calls only at 25 µM | 360,000 compounds, 0.58% hits | NEDD8-conjugating enzyme Ubc12 (Homo sapiens) + NEDD8-activating enzyme E1 regulatory …; in the data active = inhibition above about 36%
# proKLK7 act conf = proKLK7 zymogen activators, confirmation, biochemical, fluorescence intensity, triplicate; AID 686949, 2013; 3,200 compounds, 68% hits; purified proKLK7, EDANS-DABCYL substrate fluorescence; scaled: vehicle 0, mature enzyme 100; shares compounds with proKLK7 act; activation, % at 7 µM;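 active = activation, as change over the incubation, above the mean of all tested compounds plus 3 SD, cut at about 13% in these data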
# EDANS interfere = EDANS-DABCYL substrate optical interference, artefact control for kallikrein-7 zymogen activator project, biochemical, fluorescence intensity, high throughput | shares compounds with proKLK7 act | no enzyme, 4 h; solvent 0%, active enzyme control 100% | activation, % at 7 µM | 3,200 compounds, 80% hits | AID 686952, 2013;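 active = activation above the all-compound mean plus 3 SD, ignoring values outside control-based bounds, cut at about 4.8% in these data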;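 note: value is the 4 h activation minus the activation read at time zero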
# EDANS interf = optically interferes with EDANS-DABCYL fluorescence, kallikrein-7 activator counter-screen; shares compounds with proKLK7 act; EDANS-DABCYL peptide fluorescence interference, no enzyme; EC50, µM; 250 compounds, 20% hits; AID 720493;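 active = compounds that raise the fluorescence signal in this interference counterscreen, with EC50 at or below 10 µM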;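 note: intact quenched peptide substrate alone read at 355 nm excitation and 520 nm emission; signal is fluorescence gain from T0 to T4 after four hours at room temperature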
# * marks the source's active call; other numbers are inactive results; i = inactive; x = no result given; + = active, no number. Rows were chosen to be rich in hits. Some 2.2% of all compounds tested hit in one or more screens of this group.
SMILES,MT1-MMP act inh,Tn7 DDE FP,SKN-1 inh,DDE Tn6 FP inh,proKLK7 act,Neddylation inh,proKLK7 act conf,EDANS interfere,others
Cc1coc2c(C)c3oc(=O)c(CCC(=O)N[C@@H](C)C(=O)N[C@@H](Cc4ccccc4)C(=O)O)c(C)c3cc12,7.9,3.4,9.0,5.7,22.6*,x,41.0*,36.5*,
Cn1c(/C(C#N)=C/Nc2ccccn2)nc2ccccc21,-9.6,-1.8,-16.2,1.8,55.4*,x,182.9*,183.2*,
CCOP(=O)(OCC)C(NC(=O)c1cccs1)C(F)(F)F (stereo not drawn),-2.4,0.3,0.3,-11.7,167.4*,i,241.0*,246.9*,
CCOC(=O)N1CCN(C(=O)Cn2ncc3ccccc32)CC1,1.4,-2.4,-2.2,5.7,-0.1,i,x,x,
COc1ccc(-n2c(COc3ccc(Cl)cc3Cl)n[nH]c2=S)cc1,7.0,6.2,10.0,4.3,-0.5,i,x,x,
COc1ccc2oc(-c3ccncc3)cc(=O)c2c1,-0.7,0.2,17.4,-8.1,21.0*,x,37.2*,33.0*,
Cn1c(C(=O)N2CCOCC2)cc2c(=O)n3ccccc3nc21,-3.4,9.2,20.1,5.2,61.5*,x,72.8*,83.9*,
CC1(C)CC(=O)C2=C(C1)N(Cc1ccco1)C(=O)C2(NC(=O)c1ccc(Cl)cc1Cl)C(F)(F)F (stereo not drawn),-4.9,-2.2,19.2,-4.6,0.1,i,x,x,
CCOC(=O)C1CCN(c2cc3c(cc2NC(=O)c2ccccc2)n(C)c(=O)n3C)CC1,-5.7,-6.7,-10.7,1.1,19.6*,i,12.2,12.0*,
COc1ccc(NC(=O)C2CCCN(c3cnccn3)C2)cc1 (stereo not drawn),1.9,-1.1,9.1,0.8,0.4,i,x,x,
O=C1Nc2ccccc2/C1=C/c1cnc(-c2ccccc2)[nH]1,-137.6,-8.0,14.1,0.1,20.1*,i,40.0*,53.6*,
CC(=O)NC12CC3CC(C1)CC(C(=O)OCC(=O)Nc1ncc(Cl)c(C)c1Cl)(C3)C2,-5.3,-6.8,-21.3,12.5,0.1,i,x,x,
N#C/C(=C/c1cccc([N+](=O)[O-])c1)C(=O)Nc1ccccc1O,-0.6,-7.8,-7.4,-3.0,0.1,i,x,x,
O=[N+]([O-])c1ccc(N2CCOCC2)cn1,2.7,3.7,13.5,2.7,-0.4,i,x,x,
CC1COc2c(N3CCN(C)CC3)c(F)cc3c(=O)c(C(=O)O)cn1c23 (stereo not drawn),-3.3,-0.3,20.4,-5.2,160.3*,x,32.2*,34.2*,
O=c1[nH]cnc2sc3c(c12)CN(Cc1ccccc1)CC3,-23.2,x,-6.8,x,x,x,x,x,
Cc1oc2c(CN(C)C)c(O)ccc2c(=O)c1-c1ccc2ccccc2n1,0.3,5.2,2.5,-3.0,-0.3,i,x,x,
COc1ccc2nc3ccccc3[n+]([O-])c2c1,-4.7,7.5,-2.0,2.1,27.4*,+,32.0*,34.0*,
CCOC(=O)c1cc2c(=O)n3ccccc3nc2n(CCCOC)c1=NC(=O)c1ccncc1,-5.7,3.5,4.4,7.6,17.7*,x,4.1,3.7,
Nc1ccc(-c2nc3ncccc3o2)cc1,4.3,-10.9,26.2,0.6,38.5*,x,58.0*,71.2*,
Cn1c(=O)c2[nH]c(=O)[nH]c2n(C)c1=O,9.2,-5.8,-7.0,3.0,0.0,i,x,x,
CCc1nnc(NC(=O)CSc2nc(C)cc(C)c2C#N)s1,-1.5,-2.0,-14.6,-8.2,13.7*,i,81.9*,80.1*,
Cc1ccccc1-n1c(=O)c(C#N)cc2c(=O)n3ccccc3nc21,-2.5,-5.7,-4.9,-10.1,12.9*,x,71.4*,72.7*,
COc1ccc(-c2c(C)c3ccc(O)cc3oc2=O)cc1,3.9,1.7,11.2,1.0,82.4*,x,72.6*,83.0*,
N#CC1=C(N)C(C#N)(C#N)[C@H](c2ccncc2)[C@H]2CN(C(=O)OCc3ccccc3)CC=C12,-98.4,6.5,-5.8,0.3,30.7*,i,26.7*,21.5*,
SMILES,MT1-MMP act inh,Tn7 DDE FP,SKN-1 inh,DDE Tn6 FP inh,proKLK7 act,Neddylation inh,proKLK7 act conf,EDANS interfere,others
Cc1cc(C)c(C(=O)COC(=O)c2cccc(S(=O)(=O)NCc3ccccc3)c2)cc1C,-5.2,2.2,4.7,2.2,-0.2,i,x,x,
COc1ccc(S(=O)(=O)N2CCOCC2)cc1NC(=O)COC(=O)c1ccc(C)s1,-2.3,-5.6,-3.7,3.2,-0.9,i,x,x,
Cc1cc(C)c2c(n1)nn1c(C)c(CCC(=O)NCc3ccco3)c(C)nc21,4.4,-2.3,1.9,-0.3,15.5*,x,-22.8,-26.0,
CCCn1nnnc1NCc1ccccc1F,0.4,5.7,-12.7,6.2,-0.3,i,x,x,
COc1ccc(-c2coc3cc(OC(C)=O)ccc3c2=S)cc1,-1.2,0.7,-6.2,1.8,50.6*,x,93.4*,77.1*,
Cc1cccn2c(=O)c(C=NCCO)c(NCc3ccco3)nc12,-1.0,0.5,-12.7,3.6,-0.3,x,x,x,
Cc1ccc2cc3cc(C(=O)NCCCN4CC(C)CC(C)C4)oc3nc2c1 (stereo not drawn),6.8,-2.5,-9.0,-4.4,30.2*,x,4.3,-1.2,
C[C@H]1[C@@H](NC(=O)c2ccc(C(C)(C)C)cc2)CC[C@@]23CCCN2C(=O)CCC[C@@H]13,x,-2.4,x,0.0,x,x,x,x,
Cc1ccc(NC(=O)c2ccc(S(=O)(=O)N3CCC(C)CC3)cc2)nc1,-5.8,3.9,11.4,0.5,0.3,i,x,x,
COc1ccc2ccc(OC)c(/C=N/NC(=O)c3cc4ccccc4o3)c2c1,4.5,-4.5,-6.0,-18.2,-28.4,x,x,x,
COc1cccc(CNC(=S)Nc2ccc3c(c2)c(=O)n(C)n3Cc2ccccc2)c1,4.0,3.3,11.9,2.5,1.2,x,x,x,
